According to ChEMBL document CHEMBL1154046, “Synthesis of some urea and thiourea derivatives of 3-phenyl/ethyl-2-thioxo-2,3-dihydrothiazolo[4,5-d]pyrimidine and their antagonistic effects on haloperidol-induced catalepsy and oxidative stress in mice” (2009):

Key:
Assay type in all cases: functional
Conditions in all cases: route intraperitoneal, in the assay text read “ip” for “po”
Mus musculus [1] = test: Inhibition of haloperidol-induced catalepsy in Swiss albino mouse assessed as time elapsed until release of forepaw from bar at 100 mg/kg, […] 30 min prior to haloperidol challenge measured after 180 mins by bar test
Procedure, shortened: (§1)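 Adult male pathogen-free Swiss albino mice (18–25 g), n = 5 per group, each used once. Compounds at 100 mg/kg i.p. were given as a suspension in 0.5% gum acacia 30 min before haloperidol 5 mg/kg i.p. Forepaws were placed on a horizontal bar 9 cm high, and descent time was recorded every 30 min for 3 h. Testing ran at 23 ± 1 °C under 20 lux. Values are mean ± S.E.M.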

Mus musculus [2] = test: Inhibition of haloperidol-induced catalepsy in Swiss albino mouse assessed as time elapsed until release of forepaw from bar at 100 mg/kg, […] 30 min prior to haloperidol challenge measured after 120 mins by bar test; procedure, shortened: as §1
Mus musculus [3] = test: Inhibition of haloperidol-induced catalepsy in Swiss albino mouse assessed as time elapsed until release of forepaw from bar at 100 mg/kg, […] 30 min prior to haloperidol challenge measured after 90 mins by bar test; procedure, shortened: as §1
Mus musculus [4] = test: Inhibition of haloperidol-induced catalepsy in Swiss albino mouse at 100 mg/kg, […] 30 min prior to haloperidol challenge by bar test relative to haloperidol control
Procedure, shortened: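 Mice received compound at 100 mg/kg i.p. (in 0.5% gum acacia) 30 min before haloperidol 5 mg/kg i.p., n = 5. The bar test was run every 30 min over 3 h, and descent times were summed as CDT [3 h]. Haloperidol CDT minus vehicle CDT was set as 100% catalepsy, and % inhibition was calculated against it.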

Mus musculus [5] = test: Inhibition of haloperidol-induced catalepsy in Swiss albino mouse assessed as time elapsed until release of forepaw from bar at 100 mg/kg, […] 30 min prior to haloperidol challenge measured after 150 mins by bar test; procedure, shortened: as §1
Mus musculus [6] = test: Inhibition of haloperidol-induced catalepsy in Swiss albino mouse assessed as time elapsed until release of forepaw from bar at 100 mg/kg, […] 30 min prior to haloperidol challenge measured after 30 mins by bar test; procedure, shortened: as §1
Mus musculus [7] = test: Inhibition of haloperidol-induced catalepsy in Swiss albino mouse assessed as time elapsed until release of forepaw from bar at 100 mg/kg, […] 30 min prior to haloperidol challenge measured after 60 mins by bar test; procedure, shortened: as §1

SMILES | Catalepsy duration (time to release forepaw from bar) (Mus musculus [1]) | catalepsy descent time (Mus musculus [2]) | catalepsy descent time (Mus musculus [3]) | inhibition (INH) (Mus musculus [4]) | Time to forepaw release from bar (Mus musculus [5]) | descent time (Mus musculus [6]) | Catalepsy time (forepaw descent time) (Mus musculus [7])
CCn1c(=S)sc2c(NC(=O)Nc3ccc(OC)cc3)ncnc21 | 2.38 min | 2.02 min | 1.9 min | 43.3% | 2.3 min | 1.28 min | 1.85 min
O=C(CCCN1CCC(O)(c2ccc(Cl)cc2)CC1)c1ccc(F)cc1 [HALOPERIDOL] | 5 min | 5 min | 4.55 min |  | 5 min | 3.05 min | 3.73 min
CCn1c(=S)sc2c(NC(=O)Nc3ccccc3[N+](=O)[O-])ncnc21 | 3.8 min | 3.3 min | 3.48 min | 70.9% | 3.75 min | 1.7 min | 2.8 min
O=[N+]([O-])c1ccc(NC(=S)Nc2ncnc3c2sc(=S)n3-c2ccccc2)cc1 | 2.65 min | 2.45 min | 2.18 min | 47.5% | 2.68 min | 0.967 min | 1.88 min
Fc1ccccc1NC(=S)Nc1ncnc2c1sc(=S)n2-c1ccccc1 | 4.28 min | 2.67 min | 2.37 min | 58.8% | 3.47 min | 1.3 min | 1.65 min
O=C(Nc1ccccc1Cl)Nc1ncnc2c1sc(=S)n2-c1ccccc1 | 2.9 min | 2.78 min | 2.4 min | 53% | 2.92 min | 1.27 min | 1.97 min
CCn1c(=S)sc2c(NC(=O)Nc3ccc([N+](=O)[O-])cc3)ncnc21 | 3.85 min | 3.53 min | 3.23 min | 68.1% | 3.5 min | 1.67 min | 2.33 min
O=C(Nc1ccc(F)cc1)Nc1ncnc2c1sc(=S)n2-c1ccccc1 | 3.8 min | 2.63 min | 1.92 min | 52.9% | 2.55 min | 1.42 min | 1.9 min
O=C(Nc1ccc(Cl)cc1)Nc1ncnc2c1sc(=S)n2-c1ccccc1 | 4.03 min | 3.42 min | 2.32 min | 65.3% | 3.43 min | 1.27 min | 2.95 min
CCn1c(=S)sc2c(NC(=O)Nc3ccccc3)ncnc21 | 3.32 min | 2.4 min | 2.12 min | 47.8% | 2.22 min | 0.817 min | 2.03 min
CCn1c(=S)sc2c(NC(=O)Nc3ccccc3F)ncnc21 | 2.95 min | 2.88 min | 2.3 min | 53.4% | 3.1 min | 1.12 min | 1.98 min
CCn1c(=S)sc2c(NC(=O)Nc3ccc(F)cc3)ncnc21 | 3.95 min | 3.07 min | 1.88 min | 55.1% | 3.12 min | 1.1 min | 1.65 min
S=C(Nc1ccccc1)Nc1ncnc2c1sc(=S)n2-c1ccccc1 | 3.62 min | 3.2 min | 1.25 min | 51% | 3.6 min | 1.1 min | 0.967 min
COc1ccc(NC(=S)Nc2ncnc3c2sc(=S)n3-c2ccccc2)cc1 | 2.22 min | 2.63 min | 1.72 min | 43.1% | 2.87 min | 1.17 min | 1.1 min
CCn1c(=S)sc2c(NC(=O)Nc3ccccc3Cl)ncnc21 | 3.15 min | 2.62 min | 2.18 min | 58.4% | 3.27 min | 2.12 min | 2.3 min
COc1ccc(NC(=O)Nc2ncnc3c2sc(=S)n3-c2ccccc2)cc1 | 2.15 min | 2.25 min | 1.67 min | 39% | 2.08 min | 0.95 min | 1.53 min
O=[N+]([O-])c1ccccc1NC(=S)Nc1ncnc2c1sc(=S)n2-c1ccccc1 | 3.87 min | 1.55 min | 1.15 min | 45.4% | 3.9 min | 0.7 min | 1.15 min
S=C(Nc1ccccc1Cl)Nc1ncnc2c1sc(=S)n2-c1ccccc1 | 3.97 min | 2.63 min | 3.08 min | 62.6% | 4.02 min | 1.07 min | 1.93 min
S=C(Nc1ccc(Cl)cc1)Nc1ncnc2c1sc(=S)n2-c1ccccc1 | 4.47 min | 2.8 min | 2.55 min | 62.6% | 3.48 min | 0.967 min | 2.45 min
CCn1c(=S)sc2c(NC(=S)Nc3ccc(OC)cc3)ncnc21 | 2.23 min | 1.9 min | 1.53 min | 32.3% | 2.1 min | 0.433 min | 0.717 min
O=C(Nc1ccccc1[N+](=O)[O-])Nc1ncnc2c1sc(=S)n2-c1ccccc1 | 2.95 min | 2.25 min | 2.02 min | 44.8% | 2.93 min | 0.917 min | 1.05 min
CCn1c(=S)sc2c(NC(=O)Nc3ccc(Cl)cc3)ncnc21 | 4.12 min | 2.53 min | 2.72 min | 64.1% | 3.77 min | 1.07 min | 2.88 min
